Assay outcomes deposited in PubChem by several laboratories.
Most compounds without a hit are left out; they make up all but 1.7% or so of the library.
ZTA counter: counter-screen for EBNA-1 inhibitors: inhibitors of Epstein-Barr virus ZTA; actives 0.15% (n = 320,000); ZTA-DNA binding, fluorescence polarization; inhibition, % at 11 µM; P03206; in the data active = inhibition above about 33%
core dimer inh: HCV core protein dimerization inhibition; TR-FRET GST/Flag-core106 dimerization, 1536-well; inhibition, % at 5 µM; actives 0.33% (n = 300,000);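 active = inhibition above the mean of all tested compounds plus 3 SD, set per screening campaign, cut at about 45% in these data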
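System: GST-tagged and Flag-tagged HCV core protein residues 1-106 / Input: core106 proteins, GST 13.5 nM and Flag 17 nM / Buffer or medium: KF-containing HEPES buffer, pH 7.45, DTT, CHAPS, BSA / Probe or stimulus: Eu-anti-GST and XL665-anti-Flag labelled anti-tag antibodies / Schedule: 4 h, 22.5 °C incubation / Technique: TR-FRET 671 and 617 nm emission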
MEX-5 binding: C. elegans MEX-5 TCR-2 RNA binding activity; Q9XUB2; MEX-5/FITC-TCR2 RNA binding, fluorescence polarization; stronger effect = lower value; activity score (negative = inhibition of binding), % at 10 µM; actives 0.38% (n = 300,000); AID 1832;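 active = inhibition past about -25% in most replicates, and total fluorescence under double the plate's negative control median, limit read from the data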
Target sequence (Q9XUB2 whole entry, looked up): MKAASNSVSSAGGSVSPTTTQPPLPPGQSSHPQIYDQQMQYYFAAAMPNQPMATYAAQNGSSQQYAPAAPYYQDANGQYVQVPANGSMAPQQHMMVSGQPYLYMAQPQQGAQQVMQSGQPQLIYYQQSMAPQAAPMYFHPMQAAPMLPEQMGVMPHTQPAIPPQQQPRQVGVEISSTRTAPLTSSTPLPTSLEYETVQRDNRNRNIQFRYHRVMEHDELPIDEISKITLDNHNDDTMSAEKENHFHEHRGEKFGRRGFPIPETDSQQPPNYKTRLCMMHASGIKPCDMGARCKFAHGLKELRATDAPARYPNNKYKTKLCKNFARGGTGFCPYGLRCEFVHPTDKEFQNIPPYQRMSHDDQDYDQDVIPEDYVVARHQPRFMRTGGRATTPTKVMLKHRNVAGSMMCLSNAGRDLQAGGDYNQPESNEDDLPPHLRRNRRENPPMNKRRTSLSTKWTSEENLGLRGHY
HCV NS3 hel inh: blocks Hepatitis C virus NS3 helicase unwinding; inhibition, % at 10.9 µM; NS3 helicase DNA unwinding, Cy5 molecular beacon fluorescence; actives 0.56% (n = 290,000);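 active = inhibition above the mean of all tested compounds plus 3 SD, set per campaign, cut at about 35% in these data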
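Material: hepatitis C virus NS3 helicase domain fragment enzyme; measured by: Cy5 fluorescence, 0 and 60 min reads; control set: DMSO and thioflavine S; incubation: 60 min unwinding reaction at 25 °C after ATP addition; read-out basis: % inhibition from 60/0 min fluorescence ratio, DMSO 0%, thioflavine S 100%; repeats: singlicate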
EBNA-1 inh: blocks EBNA-1 binding to DNA; AID 1950; EBNA-1 DNA binding, fluorescence polarization; inhibition, % at 14.8 µM; actives 0.34% (n = 300,000); in the data active = inhibition above about 28%
EBV gp42 block: inhibitors of Epstein-Barr virus glycoprotein 42; Fluorescence polarization binding assay, mP read-out; inhibition, % (tested at 21.74 µM); actives 0.42% (n = 220,000); AID 1085; in the data active = inhibition above about 50%
Target sequence (Q1HVG2 whole entry, looked up): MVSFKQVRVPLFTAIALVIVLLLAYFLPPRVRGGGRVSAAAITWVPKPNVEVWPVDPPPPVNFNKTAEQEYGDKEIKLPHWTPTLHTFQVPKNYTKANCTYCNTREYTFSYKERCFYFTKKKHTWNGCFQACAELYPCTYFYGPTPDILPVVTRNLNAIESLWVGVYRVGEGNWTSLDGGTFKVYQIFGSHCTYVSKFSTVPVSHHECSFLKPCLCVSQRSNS
ZTA inh confirm: EBV ZTA DNA binding inhibition, confirmation; shares compounds with ZTA counter; actives 30% (n = 320); inhibition, % at 11.1 µM; Zta-ZRE DNA binding, fluorescence polarization;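 active = mean inhibition across triplicate runs above the hit threshold derived for the original primary screen, cut at about 33% in these data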
EBNA1 counter: EBNA-1 DNA binding inhibition, counter-screen for ZTA. shares compounds with ZTA counter. fluorescence polarization. inhibition, % at 14.8 µM. 320 tested, under 10 active; call rule not given here
Each line names hits and unclear results; the compound was inactive in the other large screens (follow-up assays come after a bar, where shown).

Cc1ccc(C2OC34CCCCCC3C(C#N)(C(=N)O4)C2(C#N)C#N)cc1 (stereo unspecified)	none
CNS(=O)(=O)c1cccc(C(=O)OCc2cc(=O)oc3c(C)c(O)ccc23)c1	none (no result: EBV gp42 block)
CC(C)(C)N1CCC1CN (stereo unspecified)	none (no result: ZTA counter, core dimer inh, MEX-5 binding, EBNA-1 inh)
Cc1nn(CC(=O)Nc2ccc(C(=O)N3CCCCC3)cc2)c(=O)c2ccccc12	ZTA counter 35 | ZTA inh confirm inactive | EBNA1 counter inactive
CC(=O)O/C(=C\c1cn(C(C)=O)c2ccccc12)C(=O)O	ZTA counter 158 | ZTA inh confirm inactive | EBNA1 counter inactive
CCCN(CCO)C1CCN(CCc2ccccc2)CC1	none (no result: EBV gp42 block)
Cc1cc(Cl)c2oc(C(=O)N3CCN(C(=O)c4ccco4)CC3)c(C)c2c1	none (no result: EBV gp42 block)
COCCN(C(=O)c1ccc(COc2ccccc2)o1)c1c(N)n(CC(C)C)c(=O)[nH]c1=O	none (no result: core dimer inh, MEX-5 binding, HCV NS3 hel inh, EBNA-1 inh, EBV gp42 block)
O=C(Cc1ccsc1)N1CCN(S(=O)(=O)c2ccccc2F)CC1	none (no result: core dimer inh, MEX-5 binding, HCV NS3 hel inh, EBNA-1 inh, EBV gp42 block)
Cc1ccc(C)c(NC(=S)Nc2cccc3cnccc23)c1	none
CCc1nn(CC(=O)N2CCN(C)CC2)c(=O)c2cccn12	ZTA counter 36 (no result: EBV gp42 block) | ZTA inh confirm inactive | EBNA1 counter inactive
Nc1nc(-c2ccc3c(c2)OCCO3)cs1	none
COc1ccc(NS(=O)(=O)c2ccc(O)c(NC(=O)c3ccc(S(=O)(=O)N4CCCC4)cc3)c2)cc1	none
Cc1nn(CC2CC2)c(=O)n1-c1ccc(Oc2ccccc2)cc1	none
Cc1ccc(-n2[nH]c(C)c(C=Nc3ccc4[nH]c(=O)[nH]c4c3)c2=O)cc1C	ZTA counter 52 | ZTA inh confirm inactive | EBNA1 counter inactive
CCN(CC)c1ccc(NC(=O)COC(=O)/C=C/c2nc3ccccc3s2)cc1	none
COc1ccc(Cl)cc1C(=O)Nc1cccc(-c2ccc3nncn3n2)c1	ZTA counter 92 | ZTA inh confirm 118 | EBNA1 counter inactive
c1ccc(CCNc2nc(-c3ccccn3)nc3ccccc23)cc1	none
COc1ccc(C(=O)N(C)c2c(C)n(C)n(-c3ccccc3)c2=O)cc1OC	ZTA counter 82 | ZTA inh confirm inactive | EBNA1 counter inactive
CCC(C)Sc1cc(-c2nc3ccc(C)cn3c2NCc2ccccc2)ccc1OC (stereo unspecified)	ZTA counter 40 (no result: HCV NS3 hel inh, EBV gp42 block) | ZTA inh confirm 93 | EBNA1 counter inactive
COc1cc(/C=C2\COC/C(=C\c3ccc(O)c(OC)c3)C2=O)ccc1O	ZTA counter 52 | ZTA inh confirm 42 | EBNA1 counter inactive
Cc1ccc2c(c1)CCCN2S(=O)(=O)c1cccc(C(=O)Nc2ccccc2C(=O)O)c1	none (no result: EBV gp42 block)
N#Cc1ccc(S(=O)(=O)N2CCC(C(=O)N3CCN(Cc4ccc5c(c4)OCO5)CC3)CC2)cc1	none (no result: core dimer inh, MEX-5 binding, HCV NS3 hel inh, EBNA-1 inh, EBV gp42 block)
O=C(NCc1ccncc1)C1CCCN(S(=O)(=O)c2cc(Cl)ccc2Cl)C1 (stereo unspecified)	none (no result: HCV NS3 hel inh, EBV gp42 block)
Cc1c(N=Cc2ccco2)c(=O)n(-c2ccccc2)n1C	none
CC1C/C(=C/c2ccncc2)C(=O)/C(=C/c2ccncc2)C1 (stereo unspecified)	ZTA counter 43 | ZTA inh confirm 48 | EBNA1 counter inactive
Cc1csc(NC(=O)c2nn(C)c(C)c2[N+](=O)[O-])n1	none
CC(=O)NC(CCS(C)(=O)=O)C(=O)Nc1ccc(Cl)c(Cl)c1 (stereo unspecified)	ZTA counter 36 | ZTA inh confirm inactive | EBNA1 counter inactive
CN(C)CCOc1ccccc1-c1ccccc1	ZTA counter 37 | ZTA inh confirm inactive | EBNA1 counter inactive
COc1cc(-c2cc(C(=O)Nc3c(Cl)cc(Cl)cc3Cl)c3ccccc3n2)cc(OC)c1OC	none
O=C(Nc1cccc(C(=O)N2CCCCCC2)c1)c1ccco1	ZTA counter 40 | ZTA inh confirm inactive | EBNA1 counter inactive
CCN(c1ccccc1)S(=O)(=O)c1ccc(Cl)c(C(=O)NCc2ccco2)c1	none (no result: core dimer inh, MEX-5 binding, HCV NS3 hel inh, EBNA-1 inh, EBV gp42 block)
C=CCn1c(NS(=O)(=O)c2ccccc2)c(S(=O)(=O)c2ccc(C)cc2)c2nc3ccccc3nc21	ZTA counter 56 | ZTA inh confirm inactive | EBNA1 counter inactive
COc1ccc(-c2nn(-c3ccccc3)cc2/C=C2/SC(=S)N(Cc3ccco3)C2=O)c(C)c1	none
COc1ccc(NC(=O)CSc2nc3sc4c(c3c(=O)n2-c2ccc(OC)cc2)CCN(C)C4)cc1	ZTA counter 34 (no result: EBV gp42 block) | ZTA inh confirm inactive | EBNA1 counter inactive
CCOC(=O)C1(Cc2cccc(OC)c2)CCN(CC=C(C)C)CC1	ZTA counter 95 | ZTA inh confirm inactive | EBNA1 counter inactive
O=C(CC(C(=O)O)c1ccc(Cl)cc1Cl)c1ccc(Cl)cc1 (stereo unspecified)	ZTA counter 33 (no result: EBV gp42 block) | ZTA inh confirm inactive | EBNA1 counter inactive
O=C(CSc1nc2ccsc2c(=O)n1CC1CCC(C(=O)O)CC1)NCCc1ccc(Cl)cc1 (stereo unspecified)	none (no result: EBV gp42 block)
Cc1ccc(C)c(N2CCN(S(=O)(=O)c3ccc4c(c3)C(C)(C)C(=O)N4C)CC2)c1	none (no result: EBV gp42 block)
COc1cc2c(cc1NC(=O)CSc1nccn1C)oc1ccccc12	none
O=S(=O)(NCCSc1ccc(Cl)cc1)c1ccc2c(c1)OCCO2	ZTA counter 33 | ZTA inh confirm inactive | EBNA1 counter inactive
Cc1ccc([N+](=O)[O-])cc1NC(=O)C1CCN(S(C)(=O)=O)CC1	ZTA counter 49 | ZTA inh confirm inactive | EBNA1 counter inactive
COc1cc(CNCCc2c[nH]c3ccccc23)ccc1OCc1ccc(F)cc1	ZTA counter 35 | ZTA inh confirm inactive | EBNA1 counter inactive
Cc1ccccc1CSc1nnc(-c2ccncc2)n1C	none (no result: EBV gp42 block)
Oc1ccc(N=Cc2ccc(-c3cccs3)s2)cc1	ZTA counter 46 | ZTA inh confirm 47 | EBNA1 counter inactive
COC(=O)CSc1nnc([C@H](Cc2ccccc2)NC(=O)OC(C)(C)C)o1	ZTA counter 90 | ZTA inh confirm inactive | EBNA1 counter inactive
COc1cc(/C=C/c2[nH]c(=O)[nH]c(=O)c2[N+](=O)[O-])cc([N+](=O)[O-])c1O	ZTA counter 36 (no result: EBV gp42 block) | ZTA inh confirm 55 | EBNA1 counter inactive
OCCCC1CCCN(Cc2cn[nH]c2-c2ccc(F)cc2F)C1 (stereo unspecified)	none
COc1ccc(-c2coc3c(CN4CCCCC4)c(O)c(CN4CCCCC4)c(O)c3c2=O)cc1	ZTA counter 73 | ZTA inh confirm inactive | EBNA1 counter inactive
CCc1nnc(NS(=O)(=O)c2ccc(NC(=S)NC(=O)/C=C/c3ccccc3)cc2)s1	ZTA counter 37 | ZTA inh confirm inactive | EBNA1 counter inactive
